Experimental data reported in ChEMBL document CHEMBL4680065, “Pharmacophore-based screening of diamidine small molecule inhibitors for protein arginine methyltransferases” (RSC Med Chem, 2021).
pIC50: −log10 of the molar value.

Key:
[1] = molecular target: Protein arginine N-methyltransferase 1 (Homo sapiens, UniProt Q99873); assay: Inhibition of recombinant human His-tagged PRMT1 expressed in Escherichia coli BL21 (DE3) using biotin-labeled histone H4-20 as substrate incubated for 8 mins in presence of [3H]-SAM cofactor by scintillation proximity assay
Protein arginine N-methyltransferase 1, sequence (Q99873 whole entry): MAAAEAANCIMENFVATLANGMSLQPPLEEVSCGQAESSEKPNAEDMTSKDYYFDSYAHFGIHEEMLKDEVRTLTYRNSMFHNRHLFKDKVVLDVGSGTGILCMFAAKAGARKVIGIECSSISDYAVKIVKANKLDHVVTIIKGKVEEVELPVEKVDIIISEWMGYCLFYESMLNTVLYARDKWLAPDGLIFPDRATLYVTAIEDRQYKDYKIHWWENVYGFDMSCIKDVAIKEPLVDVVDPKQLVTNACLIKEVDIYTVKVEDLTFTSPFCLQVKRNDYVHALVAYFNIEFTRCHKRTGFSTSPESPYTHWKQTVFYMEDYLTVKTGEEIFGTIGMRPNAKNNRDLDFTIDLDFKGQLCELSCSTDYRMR

[2] = molecular target: Protein arginine N-methyltransferase 3 (Homo sapiens, UniProt O60678); assay: Inhibition of recombinant human His-tagged PRMT3 expressed in Escherichia coli BL21 (DE3) using biotin-labeled SMD1 as substrate incubated for 10 mins in presence of [3H]-SAM cofactor by scintillation proximity assay
Protein arginine N-methyltransferase 3, sequence (O60678 whole entry): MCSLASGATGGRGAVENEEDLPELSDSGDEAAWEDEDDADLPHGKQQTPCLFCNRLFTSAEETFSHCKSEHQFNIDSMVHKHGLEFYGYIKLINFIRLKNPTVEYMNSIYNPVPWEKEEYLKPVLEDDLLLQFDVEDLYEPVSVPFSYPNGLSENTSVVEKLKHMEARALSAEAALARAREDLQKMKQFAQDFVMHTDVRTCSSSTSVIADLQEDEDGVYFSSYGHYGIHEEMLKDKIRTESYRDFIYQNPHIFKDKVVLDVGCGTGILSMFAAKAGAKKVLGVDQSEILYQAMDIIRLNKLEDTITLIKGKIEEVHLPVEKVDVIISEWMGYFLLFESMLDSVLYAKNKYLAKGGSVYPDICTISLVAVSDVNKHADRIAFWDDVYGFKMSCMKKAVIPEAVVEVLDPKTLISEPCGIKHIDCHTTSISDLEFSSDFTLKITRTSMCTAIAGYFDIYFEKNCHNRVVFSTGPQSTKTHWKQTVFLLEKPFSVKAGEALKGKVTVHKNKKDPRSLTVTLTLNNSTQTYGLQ
How it was run: (§1)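 The inhibitor was serially diluted and added to the enzyme, [3H]-SAM and substrate mixture, and methylated substrate was quantified by scintillation proximity assay. Reactions were held at initial rate, with yield under 10% and substrate near Km. PRMT3, PRMT8 and G9a were His-tagged human proteins, and PRMT7 was GST-tagged, all expressed in E. coli and affinity-purified.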

[3] = molecular target: T1, Histone-arginine methyltransferase CARM1 (Homo sapiens, UniProt Q86X55); assay: Inhibition of recombinant GST-tagged CARM1 (unknown origin) expressed in Escherichia coli using […] incubated for 120 mins in presence of [3H]-SAM cofactor by radioactive filter plate assay
T1 sequence (Q86X55 whole entry): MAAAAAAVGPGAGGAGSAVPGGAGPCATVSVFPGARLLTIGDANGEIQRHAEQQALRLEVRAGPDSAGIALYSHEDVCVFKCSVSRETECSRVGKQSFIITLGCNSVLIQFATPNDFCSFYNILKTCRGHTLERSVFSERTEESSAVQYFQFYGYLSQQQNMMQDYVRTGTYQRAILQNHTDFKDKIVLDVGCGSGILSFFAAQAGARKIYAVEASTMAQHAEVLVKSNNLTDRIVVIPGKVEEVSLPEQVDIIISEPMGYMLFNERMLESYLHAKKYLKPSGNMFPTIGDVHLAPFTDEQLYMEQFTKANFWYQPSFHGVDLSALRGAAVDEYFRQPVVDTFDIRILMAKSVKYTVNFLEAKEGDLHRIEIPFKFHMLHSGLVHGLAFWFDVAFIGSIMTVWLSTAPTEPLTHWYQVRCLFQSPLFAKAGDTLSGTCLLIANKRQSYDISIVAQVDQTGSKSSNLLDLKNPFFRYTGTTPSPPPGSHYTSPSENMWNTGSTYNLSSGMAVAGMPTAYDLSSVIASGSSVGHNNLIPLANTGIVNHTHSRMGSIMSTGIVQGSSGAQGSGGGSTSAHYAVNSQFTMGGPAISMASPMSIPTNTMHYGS

PRMT5/MEP50 complex = PRMT5/MEP50 complex (Homo sapiens, UniProt O14744); assay: Inhibition of PRMT5/MEP50 (unknown origin) using biotin-labeled histone H4-20 peptide as substrate incubated for 8 mins in presence of [3H]-SAM cofactor by scintillation proximity assay; type: protein-complex assay
PRMT5/MEP50 complex, sequence (O14744 whole entry): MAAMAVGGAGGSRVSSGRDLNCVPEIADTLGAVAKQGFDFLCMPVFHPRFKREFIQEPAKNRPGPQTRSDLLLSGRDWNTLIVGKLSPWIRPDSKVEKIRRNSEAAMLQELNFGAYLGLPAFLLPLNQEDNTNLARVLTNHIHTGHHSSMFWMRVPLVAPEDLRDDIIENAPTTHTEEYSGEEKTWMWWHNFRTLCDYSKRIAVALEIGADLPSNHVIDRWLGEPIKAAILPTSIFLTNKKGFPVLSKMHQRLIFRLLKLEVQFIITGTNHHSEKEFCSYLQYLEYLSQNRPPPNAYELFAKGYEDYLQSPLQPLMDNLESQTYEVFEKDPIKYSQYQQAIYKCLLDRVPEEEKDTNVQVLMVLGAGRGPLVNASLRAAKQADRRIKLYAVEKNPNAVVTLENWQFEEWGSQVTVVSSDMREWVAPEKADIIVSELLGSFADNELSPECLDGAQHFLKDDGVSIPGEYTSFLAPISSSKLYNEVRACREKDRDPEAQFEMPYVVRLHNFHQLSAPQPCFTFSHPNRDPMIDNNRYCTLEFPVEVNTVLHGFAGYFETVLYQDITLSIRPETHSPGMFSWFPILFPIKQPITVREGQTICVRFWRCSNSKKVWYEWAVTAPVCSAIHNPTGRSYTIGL
PRMT5/MEP50 complex, sequence (Q9BQA1 whole entry, further chain): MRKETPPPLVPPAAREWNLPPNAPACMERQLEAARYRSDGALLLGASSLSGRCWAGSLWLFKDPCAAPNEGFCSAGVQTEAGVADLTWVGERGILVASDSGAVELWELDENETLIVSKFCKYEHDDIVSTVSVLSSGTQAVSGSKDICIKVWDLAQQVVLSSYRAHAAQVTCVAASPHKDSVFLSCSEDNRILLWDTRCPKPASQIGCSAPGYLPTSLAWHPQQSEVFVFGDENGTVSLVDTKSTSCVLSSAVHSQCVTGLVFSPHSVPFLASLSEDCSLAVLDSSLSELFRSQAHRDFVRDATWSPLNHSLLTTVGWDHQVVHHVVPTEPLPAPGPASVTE
How it was run: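 Part of a methyltransferase selectivity panel. Test compound was serially diluted into a mixture of enzyme, [3H]-SAM cofactor and substrate. Methylated substrate was quantified by scintillation proximity assay. Reactions were held at initial-rate conditions with substrate turnover under 10%, and substrate concentrations were near Km.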

[4] = molecular target: Protein arginine N-methyltransferase 6 (Homo sapiens, UniProt Q96LA8); assay: Inhibition of PRMT6 (unknown origin) using biotin-labeled SMD1 as substrate incubated for 30 mins in presence of [3H]-SAM cofactor by scintillation proximity assay
Protein arginine N-methyltransferase 6, sequence (Q96LA8 whole entry): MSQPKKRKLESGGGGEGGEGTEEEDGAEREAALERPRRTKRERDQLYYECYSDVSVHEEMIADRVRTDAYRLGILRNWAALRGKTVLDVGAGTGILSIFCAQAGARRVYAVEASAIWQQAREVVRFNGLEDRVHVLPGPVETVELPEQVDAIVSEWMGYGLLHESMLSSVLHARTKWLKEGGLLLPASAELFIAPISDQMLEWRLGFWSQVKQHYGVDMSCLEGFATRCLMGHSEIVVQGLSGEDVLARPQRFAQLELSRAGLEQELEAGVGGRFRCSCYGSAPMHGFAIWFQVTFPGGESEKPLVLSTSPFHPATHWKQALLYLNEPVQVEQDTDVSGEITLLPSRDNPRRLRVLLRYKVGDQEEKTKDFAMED

[5] = molecular target: T2, Protein arginine N-methyltransferase 7 (Homo sapiens, UniProt Q9NVM4); assay: Inhibition of recombinant GST-tagged PRMT7 (unknown origin) expressed in Escherichia coli using biotin-labeled SMD1 as substrate incubated for 120 mins in presence of [3H]-SAM cofactor by scintillation proximity assay; how it was run: as §1
T2 sequence (Q9NVM4 whole entry): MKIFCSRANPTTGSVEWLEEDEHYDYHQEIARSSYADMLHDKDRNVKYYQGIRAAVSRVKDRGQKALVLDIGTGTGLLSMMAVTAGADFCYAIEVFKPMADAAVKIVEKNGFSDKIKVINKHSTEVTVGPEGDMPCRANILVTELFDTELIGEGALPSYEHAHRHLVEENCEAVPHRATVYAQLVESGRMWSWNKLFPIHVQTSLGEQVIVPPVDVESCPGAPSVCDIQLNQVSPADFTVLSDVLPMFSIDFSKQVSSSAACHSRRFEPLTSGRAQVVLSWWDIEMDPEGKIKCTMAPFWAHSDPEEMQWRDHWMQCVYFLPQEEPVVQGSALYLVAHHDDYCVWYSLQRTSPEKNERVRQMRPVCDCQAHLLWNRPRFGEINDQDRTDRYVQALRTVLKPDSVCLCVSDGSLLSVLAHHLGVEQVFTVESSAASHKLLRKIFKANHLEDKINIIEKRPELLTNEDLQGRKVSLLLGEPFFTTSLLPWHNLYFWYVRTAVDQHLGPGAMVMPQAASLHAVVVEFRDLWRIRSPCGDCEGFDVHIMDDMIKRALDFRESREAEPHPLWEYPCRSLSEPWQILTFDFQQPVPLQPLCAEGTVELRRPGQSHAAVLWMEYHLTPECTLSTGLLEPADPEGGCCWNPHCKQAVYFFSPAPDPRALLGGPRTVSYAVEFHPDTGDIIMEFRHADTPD

[6] = molecular target: Protein arginine N-methyltransferase 8 (Homo sapiens, UniProt Q9NR22); assay: Inhibition of recombinant His-tagged human PRMT8 expressed in Escherichia coli BL21 (DE3) using biotin-labeled histone H4-20 peptide as substrate incubated for 8 mins in presence of [3H]-SAM cofactor by scintillation proximity assay; how it was run: as §1
Protein arginine N-methyltransferase 8, sequence (Q9NR22 whole entry): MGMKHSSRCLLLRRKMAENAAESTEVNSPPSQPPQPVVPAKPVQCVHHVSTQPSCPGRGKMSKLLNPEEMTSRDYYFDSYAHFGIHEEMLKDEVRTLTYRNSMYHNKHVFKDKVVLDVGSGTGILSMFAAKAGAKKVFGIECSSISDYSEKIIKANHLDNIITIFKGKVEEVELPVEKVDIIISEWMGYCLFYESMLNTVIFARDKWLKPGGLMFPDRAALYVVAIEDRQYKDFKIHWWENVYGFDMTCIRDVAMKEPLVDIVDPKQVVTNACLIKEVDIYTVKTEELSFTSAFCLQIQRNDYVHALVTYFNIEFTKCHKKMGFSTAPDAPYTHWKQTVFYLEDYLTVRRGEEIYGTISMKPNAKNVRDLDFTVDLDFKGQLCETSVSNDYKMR

[7] = molecular target: T3, Histone-lysine N-methyltransferase EHMT2 (Homo sapiens, UniProt Q96KQ7); assay: Inhibition of recombinant His-tagged human G9a expressed in Escherichia coli BL21 (DE3) using biotin-labeled histone H3-20 peptide as substrate incubated for 30 mins in presence of [3H]-SAM cofactor by scintillation proximity assay; how it was run: as §1
T3 sequence (Q96KQ7 whole entry): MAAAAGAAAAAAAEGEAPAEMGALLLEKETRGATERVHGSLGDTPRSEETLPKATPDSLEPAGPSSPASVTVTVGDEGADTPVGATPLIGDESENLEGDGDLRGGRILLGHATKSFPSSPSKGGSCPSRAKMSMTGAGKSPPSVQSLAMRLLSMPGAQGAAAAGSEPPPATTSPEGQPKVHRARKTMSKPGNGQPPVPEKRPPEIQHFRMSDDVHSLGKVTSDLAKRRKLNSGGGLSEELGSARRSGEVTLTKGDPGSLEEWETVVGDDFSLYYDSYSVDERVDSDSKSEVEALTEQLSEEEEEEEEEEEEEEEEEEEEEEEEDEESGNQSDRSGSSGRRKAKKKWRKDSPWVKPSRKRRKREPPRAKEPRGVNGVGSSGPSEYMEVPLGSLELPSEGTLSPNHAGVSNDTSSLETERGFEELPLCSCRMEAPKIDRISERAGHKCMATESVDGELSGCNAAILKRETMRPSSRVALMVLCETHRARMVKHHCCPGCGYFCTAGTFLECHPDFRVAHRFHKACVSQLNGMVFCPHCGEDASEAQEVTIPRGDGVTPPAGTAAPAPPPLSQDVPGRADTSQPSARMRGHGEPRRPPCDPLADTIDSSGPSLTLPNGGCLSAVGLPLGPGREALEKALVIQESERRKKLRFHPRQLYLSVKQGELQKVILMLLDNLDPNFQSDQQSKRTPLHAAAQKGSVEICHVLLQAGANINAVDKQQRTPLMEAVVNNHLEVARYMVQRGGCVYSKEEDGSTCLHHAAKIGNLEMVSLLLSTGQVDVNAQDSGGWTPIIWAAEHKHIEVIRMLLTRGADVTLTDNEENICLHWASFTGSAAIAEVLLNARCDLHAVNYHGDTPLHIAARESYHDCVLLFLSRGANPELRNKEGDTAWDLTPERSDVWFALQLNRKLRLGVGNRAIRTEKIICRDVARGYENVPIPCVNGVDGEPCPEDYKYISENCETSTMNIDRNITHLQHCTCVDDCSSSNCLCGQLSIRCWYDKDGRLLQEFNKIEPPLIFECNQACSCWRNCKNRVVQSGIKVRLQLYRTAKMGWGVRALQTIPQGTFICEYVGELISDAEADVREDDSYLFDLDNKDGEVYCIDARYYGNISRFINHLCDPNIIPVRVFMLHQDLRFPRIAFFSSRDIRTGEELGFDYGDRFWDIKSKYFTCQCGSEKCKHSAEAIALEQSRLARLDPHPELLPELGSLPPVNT

For N=C(N)c1ccc2cc(CCc3cc4ccc(C(=N)N)cc4o3)[nH]c2c1, the pIC50 [1] was < 5.00.

N=C(N)c1ccc(/C=C/c2cc3cc(C(=N)N)ccc3o2)cc1 showed a pIC50 [1] of 5.00.

In the case of O=C(Nc1ccc(C2=NCCN2)cc1)c1cc2cc(C3=NCCN3)ccc2o1, the pIC50 [1] was < 4.00.

O=C(Nc1ccc(C2=NCCN2)cc1)c1cc2ccc(C3=NCCN3)cc2o1 was tested, and the pIC50 [1] was < 4.00.

C(=C/c1cc2ccc(C3=NCCN3)cc2o1)/c1cc2ccc(C3=NCCN3)cc2[nH]1 showed a pIC50 [1] of 5.12.

For c1cc2cc(-c3ccc4oc(C5=NCCN5)cc4c3)[nH]c2cc1C1=NCCN1, the pIC50 [2] was 4.72, the pIC50 [3] was 3.81 and the pIC50 (PRMT5/MEP50 complex) was < 3.30. For the same compound, the pIC50 [4] was 4.89, the pIC50 [5] was 3.61 and the pIC50 [6] was 4.22. It also gave a pIC50 [7] of 4.40.

Work on N=C(N)c1ccc2sc(/C=C/c3cc4ccc(C(=N)N)cc4o3)cc2c1 yielded a pIC50 [1] of 4.78.

For N=C(N)c1ccc(NC(=O)c2cc3cc(C(=N)N)ccc3o2)cc1, the pIC50 [1] was < 4.00.

For N=C(N)c1ccc2[nH]c(/C=C/c3cc4ccc(C(=N)N)cc4o3)cc2c1, the pIC50 [1] was 5.12.

For N=C(N)c1ccc2[nH]c(/C=C/c3cc4cc(C(=N)N)ccc4o3)cc2c1, the pIC50 [1] was 5.11.

With N=C(N)c1ccc(NC(=O)c2cc3ccc(C(=N)N)cc3o2)cc1 the pIC50 [1] was < 4.00.

With C(=C\c1cc2ccc(C3=NCCN3)cc2[nH]1)/c1ccc(Oc2ccc(C3=NCCN3)cc2)cc1 the pIC50 [1] was 4.79.

In the case of C(=C/c1cc2ccc(C3=NCCN3)cc2o1)/c1cc2cc(C3=NCCN3)ccc2[nH]1, the pIC50 [1] was 5.10.

With CNCC(=O)NC1=CC2C(=O)c3ccc(NC(=O)CNC)cc3C(=O)C2C=C1 (stereo not given) the pIC50 [2] was 4.94, the pIC50 [3] was 4.91 and the pIC50 (PRMT5/MEP50 complex) was < 3.30. The pIC50 [4] was 4.07, the pIC50 [5] was 3.54 and the pIC50 [6] was 4.36. For the same compound, the pIC50 [7] was < 3.00.

Nc1nc(N)c2nc3c(ccc4ccccc43)nc2n1 showed a pIC50 [2] of 4.25, a pIC50 [3] of 5.04 and a pIC50 (PRMT5/MEP50 complex) of 4.21. The pIC50 [4] was 4.20, the pIC50 [5] was 3.90 and the pIC50 [6] was 3.78. For the same compound, the pIC50 [7] was 4.09.

CNC(=N)N/N=C(/C)c1ccc2oc3ccc(/C(C)=N/NC(=N)NC)cc3c2c1 showed a pIC50 [1] of 5.16, a pIC50 [2] of 5.09 and a pIC50 [3] of 4.81. The pIC50 (PRMT5/MEP50 complex) was 4.72, the pIC50 [4] was 5.22 and the pIC50 [5] was 4.63. It also gave a pIC50 [6] of 4.75 and a pIC50 [7] of 5.33.

C1=C(/C=C/c2ccc3cc(C4=NCCN4)[nH]c3c2)Cc2cc(C3=NCCN3)ccc21 was tested, and the pIC50 [1] was 5.30.

Compound N=C(N)c1ccc2cc(/C=C/c3cc4ccc(C(=N)N)cc4o3)[nH]c2c1 has a pIC50 [1] of 5.62.

C(=C\c1cc2ccc(C3=NCCN3)cc2[nH]1)/c1cc2ccc(C3=NCCN3)cc2[nH]1 was tested, and the pIC50 [1] was 5.21.

In the case of N=C(N)c1ccc(-c2ccc(-c3ccc(C(=N)N)cc3)o2)cc1 [FURAMIDINE], the pIC50 [1] was 5.05.
